This note sets out measurements from ChEMBL document CHEMBL1158102, “Biologically active triterpenoid saponins from Acanthopanax senticosus” (J Nat Prod, 2006).

By inhibition is commonly meant the relative decrease from the control value, in per cent.

Calls of active or inactive are those of the source. The calls are words filed in the database; no cut-off is given here.

This assay concerns the target T1, Pancreatic triacylglycerol lipase (Homo sapiens) (UniProt P16233).
T1 sequence (whole entry): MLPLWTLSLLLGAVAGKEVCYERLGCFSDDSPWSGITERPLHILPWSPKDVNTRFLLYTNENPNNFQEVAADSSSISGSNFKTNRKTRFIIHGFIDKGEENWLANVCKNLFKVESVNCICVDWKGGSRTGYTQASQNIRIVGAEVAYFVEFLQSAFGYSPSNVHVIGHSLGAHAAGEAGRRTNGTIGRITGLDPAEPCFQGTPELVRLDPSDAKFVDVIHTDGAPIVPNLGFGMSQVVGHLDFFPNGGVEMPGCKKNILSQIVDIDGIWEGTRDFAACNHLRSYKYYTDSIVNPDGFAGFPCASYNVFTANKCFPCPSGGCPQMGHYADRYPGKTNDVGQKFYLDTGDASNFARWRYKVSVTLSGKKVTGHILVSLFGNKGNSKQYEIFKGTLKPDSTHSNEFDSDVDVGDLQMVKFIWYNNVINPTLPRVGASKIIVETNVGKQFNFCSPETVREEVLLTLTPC
Briefly: Inhibition of pancreatic lipase assessed as umoles of oleic acic released per millimiter of triolein per hour at 1 mg/mL. The method, boiled down:
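Lipase activity measured as rate of oleic acid release from triolein. Substrate: sonicated triolein, phosphatidylcholine and taurocholic acid in 0.1 M TES buffer pH 7.0 with 0.1 M NaCl. Incubated with pancreatic lipase (10 units) and sample for 30 min at 37 °C. Free fatty acids extracted, converted to copper salts, reacted with bathocuproine, absorbance read at 480 nm. Means ± SEM of three experiments.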
`C=C1CC[C@]2(C(=O)O[C@@H]3O[C@H](CO[C@@H]4O[C@H](CO)[C@@H](O[C@@H]5O[C@@H](C)[C@H](O)[C@@H](O)[C@H]5O)[C@H](O)[C@H]4O)[C@@H](O)[C@H](O)[C@H]3O)CC[C@]3(C)C(=CC[C@H]4[C@H]3CC[C@H]3C(C)(C)[C@@H](O[C@@H]5OC[C@H](O)[C@H](O)[C@H]5O)CC[C@]43C)[C@@H]2C1`: the inhibition was 46.5%.
Still for that read-out and setting: the value for `C[C@@H]1O[C@@H](O[C@H]2[C@H](O[C@H]3CC[C@]4(C)[C@H]5CC=C6[C@@H]7C[C@](C)(C(=O)O)CC[C@]7(C(=O)O)CC[C@@]6(C)[C@@H]5CC[C@H]4C3(C)C)OC[C@H](O)[C@@H]2O)[C@H](O)[C@H](O)[C@H]1O` was 44.9%.
As for `C=C1CC[C@]2(C(=O)O[C@@H]3O[C@H](CO[C@@H]4O[C@H](COC(C)=O)[C@@H](O[C@@H]5O[C@@H](C)[C@H](O)[C@@H](O)[C@H]5O)[C@H](O)[C@H]4O)[C@@H](O)[C@H](O)[C@H]3O)CC[C@]3(C)C(=CC[C@H]4[C@H]3CC[C@H]3C(C)(C)[C@@H](O[C@@H]5OC[C@H](O)[C@H](O)[C@H]5O[C@@H]5O[C@@H](C)[C@H](O)[C@@H](O)[C@H]5O)CC[C@]43C)[C@@H]2C1`, the inhibition is -80.5%.
Still for that read-out and setting: to `C=C1CC[C@]2(C(=O)O[C@@H]3O[C@H](CO[C@@H]4O[C@H](COC(C)=O)[C@@H](O[C@@H]5O[C@@H](C)[C@H](O)[C@@H](O)[C@H]5O)[C@H](O)[C@H]4O)[C@@H](O)[C@H](O)[C@H]3O)CC[C@]3(C)C(=CC[C@H]4[C@H]3CC[C@H]3C(C)(C)[C@@H](O[C@@H]5OC[C@H](O)[C@H](O)[C@H]5O)CC[C@]43C)[C@@H]2C1` belongs -46.7%.
As to `C=C1CC[C@]2(C(=O)O[C@@H]3O[C@H](CO[C@@H]4O[C@H](CO)[C@@H](O[C@@H]5O[C@@H](C)[C@H](O)[C@@H](O)[C@H]5O)[C@H](O)[C@H]4O)[C@@H](O)[C@H](O)[C@H]3O)CC[C@]3(C)C(=CC[C@H]4[C@H]3CC[C@H]3C(C)(C)[C@@H](O[C@@H]5OC[C@H](O)[C@H](O)[C@H]5O[C@@H]5O[C@H](CO)[C@@H](O)[C@H](O)[C@H]5O)CC[C@]43C)[C@@H]2C1`, the result was inactive.
`C=C1CC[C@]2(C(=O)O[C@@H]3O[C@H](CO[C@@H]4O[C@H](CO)[C@@H](O[C@@H]5O[C@@H](C)[C@H](O)[C@@H](O)[C@H]5O)[C@H](O)[C@H]4O)[C@@H](O)[C@H](O)[C@H]3O)CC[C@]3(C)C(=CC[C@H]4[C@H]3CC[C@H]3C(C)(C)[C@@H](O[C@@H]5OC[C@H](O)[C@H](O)[C@H]5O[C@@H]5O[C@@H](C)[C@H](O)[C@@H](O)[C@H]5O)CC[C@]43C)[C@@H]2C1`: the outcome was inactive.
Consider `C[C@@H]1O[C@@H](O[C@H]2[C@H](O[C@H]3CC[C@]4(C)[C@H]5CC=C6[C@@H]7CC(C)(C)CC[C@]7(C(=O)O[C@@H]7O[C@H](CO[C@@H]8O[C@H](CO)[C@@H](O[C@@H]9O[C@@H](C)[C@H](O)[C@@H](O)[C@H]9O)[C@H](O)[C@H]8O)[C@@H](O)[C@H](O)[C@H]7O)CC[C@@]6(C)[C@]5(C)CC[C@H]4C3(C)C)OC[C@H](O)[C@@H]2O)[C@H](O)[C@H](O)[C@H]1O`, for which the result was inactive.
For `C=C(C)[C@@H]1CC[C@]2(C(=O)O[C@@H]3O[C@H](CO[C@@H]4O[C@H](CO)[C@@H](O[C@@H]5O[C@@H](C)[C@H](O)[C@@H](O)[C@H]5O)[C@H](O)[C@H]4O)[C@@H](O)[C@H](O)[C@H]3O)CC[C@]3(C)[C@H](C[C@H]4OC(=O)C[C@@H](O)[C@]5(C)[C@@H]4[C@@]3(C)CC[C@H]5C(=C)C)[C@@H]12`, the inhibition came out at 56.1%.
As for `C=C(C)[C@@H]1CC[C@]2(C(=O)O[C@@H]3O[C@H](CO[C@@H]4O[C@H](CO)[C@@H](O[C@@H]5O[C@@H](C)[C@H](O)[C@@H](O)[C@H]5O)[C@H](O)[C@H]4O)[C@@H](O)[C@H](O)[C@H]3O)CC[C@]3(C)[C@H](CC[C@@H]4[C@@](C)(CCC(=O)O)[C@H](C(=C)C)CC[C@]43C)[C@@H]12`, the inhibition amounted to 44.6%.
As to `C[C@@H]1O[C@@H](O[C@H]2[C@H](O)[C@@H](O)[C@H](OC[C@H]3O[C@@H](OC(=O)[C@]45CCC(C)(C)C[C@H]4C4=CC[C@@H]6[C@@]7(C)CC[C@H](O[C@@H]8OC[C@H](O)[C@H](O)[C@H]8O)C(C)(C)[C@@H]7CC[C@@]6(C)[C@]4(C)CC5)[C@H](O)[C@@H](O)[C@@H]3O)O[C@@H]2CO)[C@H](O)[C@H](O)[C@H]1O`, the outcome was inactive.
On the same count and under the same terms, the value for `CC(=O)OC[C@H]1O[C@@H](OC[C@H]2O[C@@H](OC(=O)[C@]34CCC(C)(C)C[C@H]3C3=CC[C@H]5[C@@H](CC[C@H]6C(C)(C)[C@@H](O[C@@H]7OC[C@H](O)[C@H](O)[C@H]7O[C@@H]7O[C@H](CO)[C@@H](O)[C@H](O)[C@H]7O)CC[C@]56C)[C@]3(C)CC4)[C@H](O)[C@@H](O)[C@@H]2O)[C@H](O)[C@@H](O)[C@@H]1O[C@@H]1O[C@@H](C)[C@H](O)[C@@H](O)[C@H]1O` was “inactive”; that for `C=C1CC[C@]2(C(=O)O[C@@H]3O[C@H](CO[C@@H]4O[C@H](COC(C)=O)[C@@H](O[C@@H]5O[C@@H](C)[C@H](O)[C@@H](O)[C@H]5O)[C@H](O)[C@H]4O)[C@@H](O)[C@H](O)[C@H]3O)CC[C@]3(C)C(=CC[C@H]4[C@H]3CC[C@H]3C(C)(C)[C@@H](O[C@@H]5OC[C@H](O)[C@H](O)[C@H]5O[C@@H]5O[C@H](CO)[C@@H](O)[C@H](O)[C@H]5O)CC[C@]43C)[C@@H]2C1` was “inactive”.
`C[C@@H]1O[C@@H](O[C@H]2[C@H](O[C@H]3CC[C@]4(C)[C@H]5CC=C6[C@@H]7C[C@](C)(CO)CC[C@]7(C(=O)O)CC[C@@]6(C)[C@@H]5CC[C@H]4C3(C)C)OC[C@H](O)[C@@H]2O)[C@H](O)[C@H](O)[C@H]1O`: the inhibition amounted to 33%.
Take `CC(=O)OC[C@H]1O[C@@H](OC[C@H]2O[C@@H](OC(=O)[C@]34CCC(C)(C)C[C@H]3C3=CC[C@H]5[C@@H](CC[C@H]6C(C)(C)[C@@H](O[C@@H]7OC[C@H](O)[C@H](O)[C@H]7O[C@@H]7O[C@@H](C)[C@H](O)[C@@H](O)[C@H]7O)CC[C@]56C)[C@]3(C)CC4)[C@H](O)[C@@H](O)[C@@H]2O)[C@H](O)[C@@H](O)[C@@H]1O[C@@H]1O[C@@H](C)[C@H](O)[C@@H](O)[C@H]1O`: the outcome was inactive.
`C[C@@H]1O[C@@H](O[C@H]2[C@H](O[C@H]3CC[C@]4(C)[C@H]5CC=C6[C@@H]7CC(C)(C)CC[C@]7(C(=O)O[C@@H]7O[C@H](CO[C@@H]8O[C@H](CO)[C@@H](O[C@@H]9O[C@@H](C)[C@H](O)[C@@H](O)[C@H]9O)[C@H](O)[C@H]8O)[C@@H](O)[C@H](O)[C@H]7O)[C@H](O)C[C@@]6(C)[C@@H]5CC[C@H]4C3(C)C)OC[C@H](O)[C@@H]2O)[C@H](O)[C@H](O)[C@H]1O`: the inhibition came to 38.3%.
